TPT1 inhibitor: blocks Candida albicans tRNA 2'-phosphotransferase. recombinant caTPT1, FP RNA substrate dephosphorylation. 300,000 compounds, 0.81% hits. inhibition, % at 5 µM;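 active = inhibition above the mean of all tested compounds plus 3 SD, set per screening campaign, cut at about 24% in these data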;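 also: plate controls were DMSO alone for no effect and ferristatin control at 100 nM for full effect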
CSN inh: blocks human CSN-mediated cullin deneddylation. 360,000 compounds, 0.38% hits. AID 651999. Purified CSN, SCF-Nedd8-OG deneddylation, fluorescence polarization. inhibition, % at 12.5 µM. Q92905;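 active = pattern-corrected inhibition above about 35%, with an unprinted fluorescence ratio check between 0.5 and 1.5, limit read from the data, passing the limit was not always enough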;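 also: 0% = enzyme with substrate and 100% = substrate without enzyme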
Target sequence (Q92905 whole entry, looked up, one chain of several): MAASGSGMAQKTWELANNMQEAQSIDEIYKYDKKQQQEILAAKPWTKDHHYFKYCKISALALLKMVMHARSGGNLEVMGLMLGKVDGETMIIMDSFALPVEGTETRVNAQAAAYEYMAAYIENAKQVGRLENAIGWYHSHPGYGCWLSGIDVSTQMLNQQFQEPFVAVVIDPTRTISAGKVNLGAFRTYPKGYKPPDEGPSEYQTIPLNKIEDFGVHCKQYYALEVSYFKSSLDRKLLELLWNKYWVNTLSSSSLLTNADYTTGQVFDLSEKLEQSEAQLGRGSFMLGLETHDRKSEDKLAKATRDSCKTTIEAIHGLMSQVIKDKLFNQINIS
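Detection – fluorescence polarization · System – HEK293T-derived human Csn5 enzyme · Controls – substrate-only high control, full reaction low control · Timing – 90 min, room temperature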
SENP1 inh: inhibitors of human SENP1 SUMO protease catalytic domain; 360,000 compounds, 0.21% hits; Q9P0U3; recombinant SENP1 catalytic domain, CyPet-SUMO1-YPet FRET cleavage; inhibition, % at 10 µM;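 active = inhibition at least 30% at 10 µM, raw YFP signal under a set limit, fluorescence ratio 0.5 to 1.5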;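 also: 0% = enzyme with DMSO and 100% = no enzyme wells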
Target sequence (Q9P0U3 419-644 limits assumed): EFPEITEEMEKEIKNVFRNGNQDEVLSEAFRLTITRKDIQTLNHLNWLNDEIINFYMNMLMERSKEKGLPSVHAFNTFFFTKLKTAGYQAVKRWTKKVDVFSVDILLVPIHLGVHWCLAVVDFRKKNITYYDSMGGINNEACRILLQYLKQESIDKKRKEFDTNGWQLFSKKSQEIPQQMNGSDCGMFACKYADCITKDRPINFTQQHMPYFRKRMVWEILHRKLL
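Test system: recombinant human SENP1 catalytic domain, His6-tagged / Medium: pH 8 Tris buffer with EDTA, NaCl, BME, BSA, NP40, catalase / Also added: SUMO1 FRET substrate flanked by Cypet and Ypet, 25 nM / Times: 50 min reaction at room temperature / Signal: FRET, CFP and YFP emission / Control set: no-enzyme low control and enzyme-plus-DMSO high control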
ATG4B inh: ATG4B (human) cysteine protease inhibition | Q9Y4P1 | ATG4B cleavage of LC3-PLA2, NBD-HPC fluorescence, 1 h | inhibition, % at 8.33 µM | 340,000 compounds, 0.51% hits
Rpn11 block: blocks the human proteasome subunit Rpn11. O00487. human 26S proteasome, Ub4-pepOG fluorescence polarization; 20S core pre-blocked with epoxomicin. inhibition, % at 20 µM. 360,000 compounds, 0.59% hits. AID 588493;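 active = inhibition at 20 µM, scaled to each plate's controls, above about 33%, limit read from the data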
HNF4A DNA FP: change in binding of human HNF4 alpha to DNA. HNF4a-FITC DNA binding, fluorescence polarization, 1 h. activity change, % at 10 µM. 360,000 compounds, 0.3% hits. AID 1224865; in the data active = activity change above about 30%, passing the limit was not always enough
Rpn11 confirm: Rpn11 inhibition confirmation, single concentration | purified human 26S proteasome, Ub4-pepOG fluorescence polarization; proteasome pretreated with epoxomicin | shares compounds with Rpn11 block | inhibition, % at 20 µM | 1,900 compounds, 29% hits
MMP-2 counter: counter-screen for RPN11 inhibitors: inhibition of human MMP-2; AID 602330; 1,900 compounds, 4% hits; inhibition, % at 20 µM; recombinant MMP-2, FRET peptide cleavage fluorescence; shares compounds with Rpn11 block;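 also: human MMP-2 activated beforehand with APMA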
Thrombin inh: counter-screen for RPN11 inhibitors: inhibition of bovine thrombin; shares compounds with Rpn11 block; bovine thrombin cleavage of Ub4-pepOG, fluorescence polarization; inhibition, % at 20 µM; 1,900 compounds, 13% hits; AID 602333;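 active = mean inhibition at least 40% at 20 µM, or signal 3 deviations below plate average, so some actives read negative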;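 also: plate controls were thrombin with DMSO for no effect and buffer wells lacking thrombin for full effect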
An asterisk follows results filed as active; x = not tested or not shown; + = active, no number. The list is not random: actives were taken first. Their share in the collection is about 2%. Rule as the data show it, unless noted: active = inhibition above about 40%; inactive = the rest.

SMILES	TPT1 inhibitor	CSN inh	SENP1 inh	ATG4B inh	Rpn11 block	HNF4A DNA FP	Rpn11 confirm	MMP-2 counter	Thrombin inh
COC(=O)c1sc(NC(=O)/C=C/c2ccccc2Cl)nc1C	1.9	23.3	1.8	-6.4	55.4*	46.9*	1.4	-5.6	-12.2
N#Cc1c(SCC(=O)Nc2nc3ccc(Br)cc3s2)sc2c(O)cc(=O)[nH]c12	8.1	29.0	-82.2	17.4	104.7*	-26.7	53.2*	28.7	-5.3
CCN(CC)S(=O)(=O)c1cccc(C(=O)NC(C(=O)NNC(=O)c2ccccc2F)C(C)C)c1 (stereo not given)	x	1.9	-0.4	-9.4	2.0	-1.3	x	x	x
COc1ccc(C(O)c2nc(-c3cccc(F)c3)cs2)cc1 (stereo not given)	x	3.5	6.3	x	0.2	-4.3	x	x	x
O=C(Nc1nc(-c2ccco2)cs1)c1ccccc1	19.7	7.7	-14.0	16.3	45.4*	12.4	-3.5	11.0	-11.4
O=C(Nc1nc2ccccc2s1)c1cccc(S(=O)(=O)N2CCc3ccccc32)c1	-1.4	-1.4	2.1	-5.9	6.0	5.3	x	x	x
CCOc1ccccc1CN1CCNC(=O)C1CC(=O)NCCN1CCOC1=O (stereo not given)	-3.1	2.3	-0.4	17.0	-6.6	0.8	x	x	x
CC(=O)NCCC(=O)Nc1ccc(F)cc1C	-1.4	-2.1	3.0	9.1	114.1*	21.5	-11.0	-45.7	0.1
O=C(NC1CCCC1)C(c1ccccn1)N(Cc1ccccc1F)C(=O)c1csnn1 (stereo not given)	-0.4	-5.6	-0.2	2.6	56.5*	3.6	-21.9	-21.0	-26.6
Cc1cscc1-c1cc2nc(NCCCN(C)C)n(C)c(=O)c2s1	x	-0.7	-1.4	x	0.4	-1.4	x	x	x
CCOc1ccc(N(CC(=O)NC2CCCCC2)C(=O)CCC(=O)Nc2nc(C)cs2)cc1	2.4	-1.2	1.7	-2.5	130.3*	5.2	8.0	-29.8	-3.6
COc1cccc(CN2CCN(C(=S)NCc3ccc(Cl)cc3)CC2)c1	-0.4	1.2	0.3	-0.9	3.8	4.3	x	x	x
CC(=O)Nc1cccc(NC(=O)c2ccccc2Cl)c1	x	-1.7	2.4	x	-4.4	4.1	x	x	x
CN1CCC(N(C)C(=O)c2sc3cc(F)ccc3c2Cl)CC1	-1.9	3.3	-0.7	-0.4	109.2*	100.2*	-12.6	0.1	-6.1
Cc1ccc(S(=O)(=O)Nc2ccccc2NS(=O)(=O)c2ccc(C)cc2)cc1	x	4.8	1.1	x	1.6	2.3	x	x	x
Cc1noc(C)c1NC(=O)N(C)C[C@@H]1Oc2c(NC(=O)c3ccncc3)cccc2C(=O)N([C@H](C)CO)C[C@@H]1C	x	1.8	-1.2	-5.0	8.4	10.0	x	x	x
Cc1cc(C(F)(F)F)c(C#N)c(SCC(=O)Nc2nc3cc(Br)ccc3s2)n1	15.4	11.1	17.7	-7.3	52.9*	2.5	29.7	7.4	-12.7
CC(/C=C1\SC(=S)N(CC(=O)O)C1=O)=C\c1ccccc1	-1.5	3.8	-1.8	18.7	-1.4	-0.4	x	x	x
CCc1ccc(N=Nc2ccc(O)c3[nH]cnc23)cc1	x	20.6	75.5*	5.7	42.3*	41.5*	34.3	-25.5	30.8
CCOc1ccc(C(=O)Nc2ccccc2N2CCOCC2)cc1	1.5	-0.8	1.9	3.1	-3.0	-1.8	x	x	x
O=C(NCc1ccco1)c1cccc(N2CCCC2=O)c1	-6.3	3.3	2.0	-5.3	+	26.9	-12.8	-34.6	-14.3
Fc1ccc(-c2ccc3c(c2)C2CC3CCN2)cc1 (stereo not given)	x	-1.0	1.2	7.0	3.1	1.8	x	x	x
COc1ccc(Nc2nc(-c3cccs3)cs2)c(OC)c1	1.3	-3.2	8.1	-11.8	30.1*	9.9	-15.2	-10.6	-7.4
O=C(Nc1ccc(F)cc1)Nc1nnc(-c2ccncc2)s1	-3.1	16.9	-58.3	-8.3	65.5*	-0.8	41.3*	-2.5	3.2
CSc1ccc(NC(=O)CSc2nc3[nH]c(=O)cc(O)c3s2)cc1	x	8.4	-22.8	3.6	40.0*	-22.3	41.8*	31.5	17.6
SMILES	TPT1 inhibitor	CSN inh	SENP1 inh	ATG4B inh	Rpn11 block	HNF4A DNA FP	Rpn11 confirm	MMP-2 counter	Thrombin inh
CCCSC1=N/C(=C\C=C\c2ccco2)C(=O)S1	17.8	58.9	22.3	3.9	81.1*	-15.3	4.2	34.1	6.7
CC(=O)C1=C(O)C(=CC=Cc2ccccc2)OC1=O	x	9.2	-16.6	x	41.0*	59.6*	42.5*	-17.2	26.2
O=C(CSc1nnc2c(n1)[nH]c1ccc(F)cc12)OCc1ccccc1	-4.5	-7.4	5.0	-9.8	89.4*	-0.1	-5.3	6.6	-9.9
Cc1ccccc1C(=O)NCCCNC(=O)c1ccco1	2.4	-5.1	3.9	-2.1	-2.6	2.2	x	x	x
CC(C)=C1C(=O)NN(c2ccc(F)c(Cl)c2)C1=O	16.9	-3.6	-1.3	16.5	15.4	1.0	x	x	x
Cc1ccc(C2C(C#N)=C(N)SC(N)=C2C#N)cc1	x	45.6	-20.7	5.4	x	119.7	x	x	x
N#Cc1cccc(NC(=O)CSc2sc3c(O)cc(=O)[nH]c3c2C#N)c1	-0.4	11.3	-6.3	0.9	55.4*	-26.7	-4.5	-22.3	-16.8
Cc1cc2nc(/C=C/c3nc4cc(C)c(C)cc4[nH]3)[nH]c2cc1C	13.3	5.5	-20.7	-6.2	56.5*	24.6	3.8	-5.3	-29.9
O=C1[C@H](Cc2ccccc2)NCC=CC[C@@H](c2ccc(Cl)cc2)N1Cc1ccc(Cl)cc1	x	-2.0	-0.3	-17.8	-10.0	-2.3	x	x	x
CCCn1c(SC/C(O)=C(\C#N)c2nc3ccccc3[nH]2)n[nH]c1=O	12.7	9.4	-60.8	-8.8	38.6*	6.8	33.5	-9.7	29.6
COc1ccc(C(=O)Nc2nc3nc(-c4ccccc4)cc(=O)n3[nH]2)cc1	x	2.1	-1.4	-4.1	69.3*	-26.4	-4.2	3.9	-21.7
O=C(NCc1nnc(SCC(=O)N2CCOCC2)o1)c1ccccc1	x	2.2	2.2	x	-0.8	0.8	x	x	x
COc1cccc(/C=C2\SC(=S)N(CCCC(=O)Nc3cccc(C(=O)O)c3)C2=O)c1	x	1.0	2.2	x	-4.0	0.2	x	x	x
CCOc1ccc(C=NNC(=O)c2cccc3ccccc23)cc1OCC	x	0.9	-0.6	10.0	0.4	0.5	x	x	x
